The source made the active and inactive calls. The calls are words filed in the database; no cut-off is given here.
Assays:
[1] = molecular target: T1, Toll-like receptor 9 (Mus musculus) (UniProt Q9EQU3); test: Antagonist activity at TLR9 in mouse J774 cells assessed as inhibition of 5'-TCTGACRTTCT-X-TCTTRCAGTCT-3'-induced NF-kappaB activation; type: functional, cell-based
T1 sequence (whole entry): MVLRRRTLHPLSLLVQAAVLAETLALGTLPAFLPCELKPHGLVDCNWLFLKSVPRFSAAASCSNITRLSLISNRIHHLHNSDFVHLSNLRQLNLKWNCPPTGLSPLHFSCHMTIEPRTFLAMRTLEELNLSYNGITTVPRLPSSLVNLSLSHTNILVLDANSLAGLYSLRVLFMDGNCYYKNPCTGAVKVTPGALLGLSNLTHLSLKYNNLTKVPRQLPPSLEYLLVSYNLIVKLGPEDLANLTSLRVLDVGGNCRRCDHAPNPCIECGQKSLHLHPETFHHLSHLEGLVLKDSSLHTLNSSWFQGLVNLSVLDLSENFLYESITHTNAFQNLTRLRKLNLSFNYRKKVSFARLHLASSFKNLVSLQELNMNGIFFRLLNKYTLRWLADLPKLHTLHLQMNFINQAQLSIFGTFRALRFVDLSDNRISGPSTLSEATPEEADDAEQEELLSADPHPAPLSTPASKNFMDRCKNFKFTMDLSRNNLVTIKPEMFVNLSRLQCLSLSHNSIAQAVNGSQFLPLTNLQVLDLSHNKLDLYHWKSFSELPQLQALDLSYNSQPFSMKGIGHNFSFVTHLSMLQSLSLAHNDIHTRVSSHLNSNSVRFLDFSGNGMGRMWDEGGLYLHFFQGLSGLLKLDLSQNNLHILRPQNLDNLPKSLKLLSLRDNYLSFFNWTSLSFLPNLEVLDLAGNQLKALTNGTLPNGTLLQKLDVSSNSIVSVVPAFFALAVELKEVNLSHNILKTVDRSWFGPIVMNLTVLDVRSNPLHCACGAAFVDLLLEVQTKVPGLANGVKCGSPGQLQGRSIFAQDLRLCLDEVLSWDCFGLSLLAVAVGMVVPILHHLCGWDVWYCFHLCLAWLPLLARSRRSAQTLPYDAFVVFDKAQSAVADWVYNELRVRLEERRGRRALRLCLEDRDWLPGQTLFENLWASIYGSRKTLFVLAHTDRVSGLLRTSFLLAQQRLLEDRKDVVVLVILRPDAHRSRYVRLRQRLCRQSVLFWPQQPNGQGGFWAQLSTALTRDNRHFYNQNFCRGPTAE
Outline: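 J774 cells at 5×10^6 cells/well were preincubated with antagonist for 1 h. Agonist was then added: TLR9 agonist 1 µg/mL, an RNA-based TLR7/8 agonist, or LPS 100 ng/mL. Antagonist was used at 5–40 µg/mL or at the indicated agonist ratios. Nuclear extracts were taken 1 h after agonist and analysed by EMSA.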

[2] = molecular target: T1, Toll-like receptor 9 (Mus musculus); test: Antagonist activity in mouse J774 cells assessed as inhibition of 5'-UGCUGUUCUG-X-GUCUUGUCGU-5'-induced NF-kappaB activation

Activity [1]: Active | Activity [2]: Dose-dependent effect
Structure (SMILES): CO[C@@H]1[C@H](OP(=O)(S)OC[C@H]2O[C@@H](n3ccc(N)nc3=O)C[C@@H]2OP(=O)(S)OC[C@H]2O[C@@H](n3ccc4c(=O)[nH]c(N)nc43)C[C@@H]2OP(=O)(S)OC[C@H]2O[C@@H](n3cc(C)c(=O)[nH]c3=O)C[C@@H]2OP(=O)(S)OC[C@H]2O[C@@H](n3cc(C)c(=O)[nH]c3=O)C[C@@H]2OP(=O)(S)OC[C@H]2O[C@@H](n3ccc(N)nc3=O)C[C@@H]2OP(=O)(S)OC[C@H]2O[C@@H](n3cc(C)c(=O)[nH]c3=O)C[C@@H]2OP(=O)(S)OC[C@H]2O[C@@H](n3ccc(N)nc3=O)C[C@@H]2OP(=O)(S)OC[C@H]2O[C@@H](n3cc(C)c(=O)[nH]c3=O)C[C@@H]2OP(=O)(S)OC[C@H]2O[C@@H](n3cnc4c(=O)[nH]c(N)nc43)C[C@@H]2OP(=O)(S)OC[C@H]2O[C@@H](n3cc(C)c(=O)[nH]c3=O)C[C@@H]2O)[C@@H](COP(=O)(S)O[C@H]2[C@@H](OC)[C@H](n3cnc4c(=O)[nH]c(N)nc43)O[C@@H]2COP(=O)(S)O[C@H]2C[C@H](n3cc(C)c(=O)[nH]c3=O)O[C@@H]2COP(=O)(S)O[C@H]2C[C@H](n3ccc(N)nc3=O)O[C@@H]2COP(=O)(S)O[C@H]2C[C@H](n3cc(C)c(=O)[nH]c3=O)O[C@@H]2COP(=O)(S)O[C@H]2C[C@H](n3cnc4c(N)ncnc43)O[C@@H]2COP(=O)(S)O[C@H]2C[C@H](n3cc(C)c(=O)[nH]c3=O)O[C@@H]2COP(=O)(S)O[C@@H]2C[C@@H](n3ccc(N)nc3=O)O[C@H]2CO)O[C@H]1n1cnc2c(N)ncnc21 (some centres not stated)
